Legend:
CT DNA [1] = experiment: Spectrophotometric; type: binding, calf; conditions: 25°C, 5mM Tris/HCl, 50 mM NaClO4 buffer, pH=7.39; average of values calculated at 330 and 343 nm
CT DNA [2] = experiment: Fluorimetric; type: binding, calf; conditions: 25°C, 5mM Tris/HCl, 50 mM NaClO4 buffer, pH=7.39; values calculated at 380 nm
CT DNA [3] = experiment: Thermal denaturation of CT DNA; type: binding, calf; conditions: 0.5 equivalents of drug, 1h at 25°C, 5 mM Tris/HCl buffer; for ΔTm /1h incubation/25mM NaClO4: pH=7.39, 25mM NaClO4; for ΔTm /1h incubation/50m M NaClO4: pH=7.39, 50 mM NaClO4
SUP-T1 lymphoma cells = experiment: Cytotoxicity assay by flow cytometry; type: cell-based, human
[4] = test system: Jurkat human T lymphocyte leukemia cells; experiment: Cytotoxicity assay by flow cytometry; type: cell-based
Jurkat cells = experiment: Apoptosis assay by two-color flow cytometry; type: cell-based, human; conditions: 100 µM, 16 h
Method in brief: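 Jurkat cells were plated at 100,000 cells/well in RPMI 1640 with antibiotics and 10% heat-inactivated newborn calf serum, then exposed to 100 µM test compound (in 0.9% NaCl or DMSO) for 16 h. Cells were pelleted cold, washed in cold medium then PBS, and stained with Annexin V-FITC plus PI in HEPES binding buffer (pH 7.4, 140 mM NaCl, 2.55 mM CaCl2). Compensation used unstained, single- and double-stained cells.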

[5] = test system: dedifferentiated liposarcoma cell line LS141; conditions: cited from earlier work
[6] = test system: HCT-116 colon cancer cell lines; conditions: cited from earlier work
pBR322 plasmid DNA = experiment: Electrophoresis Mobility Shift Assay; type: binding; conditions: pBR322, 20 h at 37°C, molar ratios 0.25 to 1.0 (cisplatin 0.5 eq.)
CT DNA [7] = experiment: Circular dichroism spectroscopy of CT DNA; type: binding, calf; conditions: incubated at 37°C with increasing drug/DNA ratios
[8] = test system: several cancer cell lines; conditions: cited from earlier work
[9] = test system: poly (dG-dC).poly (dG-dC); conditions: cited from earlier work
[10] = test system: poly (dA-dT).poly (dA-dT); conditions: cited from earlier work

Row | Compound | Kb1, Absorption Titration (CT DNA [1]) | Kb2, Absorption Titration (CT DNA [1]) | Kb1, Emission Titration (CT DNA [2]) [M⁻¹] | Kb2, Emission Titration (CT DNA [2]) [M⁻¹] | ΔTm /1h incubation/25mM NaClO4 (CT DNA [3]) | ΔTm /1h incubation/50m M NaClO4 (CT DNA [3]) | effect on electrophoretic mobility of CCC and OC forms (pBR322 plasmid DNA) | further results
1 | [Ru(η^6-p-cymene)(η^6-CQDP)][BF4]2 [Complex 5] | 2.10 ± 0.68 x 10^7 M^−1 | 3.15 ± 0.12 x 10^5 M^−1 | 1.2e+06 | 354000 | +5.1 °C | +2.8 °C | – | CC50 (SUP-T1 lymphoma cells; SUP-T1, 20 h of incubation, PI and flow cytometry, average of triplicates): 70 µM; CC50 ([4]; 20 h of incubation, PI and flow cytometry, average of triplicates): 77 µM; mechanism of cell death (apoptosis/necrosis) (Jurkat cells): mainly induce apoptosis; antitumor activity (in words) [5]: active; antitumor activity (in words) [6]: active
2 | CCN(CC)CCCC(C)Nc1ccnc2cc(Cl)ccc12 (stereo not shown) [CQDP, chloroquine diphosphate] | 1.07 ± 0.05 x 10^7 M^−1 | 1.23 ± 0.68 x 10^5 M^−1 | 2.63e+07 | 438000 | +4.9 °C | +3.0 °C | does not cause any significant effect | CC50 (SUP-T1 lymphoma cells; Homo sapiens, SUP-T1, 20 h): 130 µM; CC50 ([4]; Homo sapiens, 20 h): 95 µM; changes in CD spectrum of CT DNA (CT DNA [7]): two new sizable CD bands at 330 and 340 nm
3 | Ru(KTZ)2Cl2 | – | – | – | – | – | – | – | IC50 [8]: ~25 µM
4 | CCN(CC)CCCC(C)Nc1ccnc2cc(Cl)ccc12.O=P(O)(O)O.O=P(O)(O)O (single isomer, unassigned; (-)) [(−)-CQDP] | – | – | – | – | – | – | – | binding affinity ratio of (−) to (+) enantiomer [9]: 1.29; binding affinity ratio of (−) to (+) enantiomer [10]: 1.28
5 | N.N.[Cl][Pt][Cl] [cisplatin] | – | – | – | – | – | – | decrease in mobility of the CCC form and an increase in mobility of the OC form | –

Source: publication PMC2910123 (Journal of inorganic biochemistry, 2010)
